Data from ChEMBL document CHEMBL1144871, “Synthesis of substituted 6-anilinouracils and their inhibition of DNA polymerase IIIC and Gram-positive bacterial growth” (J Med Chem, 2003).
pKi: −log10 of the molar value. Converted amounts (≈) assume the structure as drawn.

Legend:
Enterococcus faecalis [1] = assay: Antibacterial activity against vancomycin-resistant strain of Enterococcus faecalis(VRE) was determined; type: functional
Outline: (§1)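 MIC by broth microdilution. Log-phase cultures in Luria broth, seeded at (3-7) × 10⁵ CFU/mL stocks. Compound from DMSO stock, 2-fold serial dilutions giving five concentrations from 20 to 1.25 µg/mL, final 1% DMSO, with untreated and DMSO controls. Duplicate assays, 37 °C for 16 to 24 h, growth read as OD 600 nm. MIC is the averaged lowest concentration preventing growth.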

Enterococcus faecium = assay: Antibacterial activity against Enterococcus faecium was determined; type: functional, enterococcus fecium
Outline: (§2)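 Broth microdilution MIC. Log-phase cultures grown in Luria broth; wells seeded from stocks at (3-7) × 10⁵ CFU/mL. DMSO stocks diluted 2-fold to five concentrations, 20 to 1.25 µg/mL, plus untreated control; 1% DMSO final in all wells. Duplicate assays, 37 °C for 16 to 24 h, growth read as OD600. MIC taken as lowest concentration preventing growth, averaged.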

Escherichia coli = assay: Antibacterial activity against Escherichia coli was determined; type: functional; outline: as §2
Enterococcus faecalis [2] = assay: Antibacterial activity against Enterococcus faecalis was determined; type: functional; outline: as §1
Staphylococcus aureus [3] = assay: Antibacterial activity against Staphylococcus aureus(smith) was determined; type: functional
Staphylococcus aureus [4] = assay: Antibacterial activity against methicillin-resistant strain of Staphylococcus aureus(MRSA B42876) was determined; type: functional; outline: as §1
[5] = target: DNA polymerase III PolC-type (Bacillus subtilis (strain 168), UniProt P13267); assay: Inhibitory activity against DNA polymerase IIIC from Bacillus subtilis was determined
DNA polymerase III PolC-type, sequence (P13267 whole entry, the tested form may be a part): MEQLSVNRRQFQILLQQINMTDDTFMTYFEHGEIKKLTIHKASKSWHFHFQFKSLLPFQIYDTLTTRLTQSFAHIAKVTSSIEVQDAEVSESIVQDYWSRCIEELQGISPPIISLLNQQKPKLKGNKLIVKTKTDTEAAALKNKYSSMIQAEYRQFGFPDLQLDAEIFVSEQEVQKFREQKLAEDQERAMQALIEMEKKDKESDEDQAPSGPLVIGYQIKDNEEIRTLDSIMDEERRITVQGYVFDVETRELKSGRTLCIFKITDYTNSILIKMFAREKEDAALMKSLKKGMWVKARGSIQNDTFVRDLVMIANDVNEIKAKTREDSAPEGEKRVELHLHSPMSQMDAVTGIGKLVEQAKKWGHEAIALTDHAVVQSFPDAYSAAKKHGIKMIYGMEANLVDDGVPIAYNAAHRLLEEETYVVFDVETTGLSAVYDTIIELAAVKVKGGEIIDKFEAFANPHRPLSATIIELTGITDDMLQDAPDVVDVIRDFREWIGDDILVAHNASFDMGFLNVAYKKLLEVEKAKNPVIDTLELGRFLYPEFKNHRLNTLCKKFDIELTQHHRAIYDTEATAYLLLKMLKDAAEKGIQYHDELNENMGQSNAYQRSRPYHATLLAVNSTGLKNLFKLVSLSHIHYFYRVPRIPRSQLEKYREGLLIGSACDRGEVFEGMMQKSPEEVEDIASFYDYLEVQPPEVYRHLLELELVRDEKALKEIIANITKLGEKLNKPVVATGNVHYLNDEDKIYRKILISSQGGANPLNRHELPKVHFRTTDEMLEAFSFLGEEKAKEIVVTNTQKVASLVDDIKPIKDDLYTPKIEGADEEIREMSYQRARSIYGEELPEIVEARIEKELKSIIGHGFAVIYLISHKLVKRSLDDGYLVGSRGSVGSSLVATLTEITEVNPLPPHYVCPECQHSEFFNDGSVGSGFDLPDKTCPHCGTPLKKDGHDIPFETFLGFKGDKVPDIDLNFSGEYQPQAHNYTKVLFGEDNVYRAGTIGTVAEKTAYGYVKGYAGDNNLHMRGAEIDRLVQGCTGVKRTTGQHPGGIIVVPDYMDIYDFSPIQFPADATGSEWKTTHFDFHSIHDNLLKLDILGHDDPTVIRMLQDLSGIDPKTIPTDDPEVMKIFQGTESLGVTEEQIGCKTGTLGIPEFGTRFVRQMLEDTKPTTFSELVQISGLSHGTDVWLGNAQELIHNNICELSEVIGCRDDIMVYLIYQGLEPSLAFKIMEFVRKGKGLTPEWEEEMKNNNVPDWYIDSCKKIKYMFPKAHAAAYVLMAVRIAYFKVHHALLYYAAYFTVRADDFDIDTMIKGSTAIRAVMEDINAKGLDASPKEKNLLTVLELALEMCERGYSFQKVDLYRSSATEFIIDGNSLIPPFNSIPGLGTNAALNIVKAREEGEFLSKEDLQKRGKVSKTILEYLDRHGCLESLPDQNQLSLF
Outline: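 Homogeneous recombinant B. subtilis pol IIIC, 0.025-0.06 units, added to buffered Mg²⁺/DTT/glycerol mix with dATP, dCTP, dTTP, [³H]dTTP and activated calf thymus DNA, no dGTP ("truncated" assay). Compound serial dilutions in DMSO added before enzyme. 10 min at 30 °C, TCA-pyrophosphate stop, acid-precipitated DNA filtered and scintillation counted. Apparent Ki read directly; duplicates.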

Bacillus subtilis = assay: Antibacterial activity against Bacillus subtilis was determined; type: functional
Staphylococcus aureus [6] = assay: Antibacterial activity against Staphylococcus aureus was determined; type: functional

| SMILES | MIC (Enterococcus faecalis [1]) [µg/mL] | MIC (Enterococcus faecium) [µg/mL] | MIC (Escherichia coli) [µg/mL] | MIC (Enterococcus faecalis [2]) [µg/mL] | MIC (Staphylococcus aureus [3]) [µg/mL] | MIC (Staphylococcus aureus [4]) [µg/mL] | pKi [5] | MIC (Bacillus subtilis) [µg/mL] | MIC (Staphylococcus aureus [6]) [µg/mL] |
| --- | --- | --- | --- | --- | --- | --- | --- | --- | --- |
| CCc1cc(Nc2cc(=O)n(CCCCN3CCC(O)(c4ccc(Cl)c(C(F)(F)F)c4)CC3)c(=O)[nH]2)ccc1C | 2.5 (≈ 4.32 µM) | 2.5 (≈ 4.32 µM) | > 20 |  |  |  |  |  |  |
| CCc1cc(Nc2cc(=O)n(CCCCN3CCN(C(=O)c4ccco4)CC3)c(=O)[nH]2)ccc1C | 10 (≈ 20.9 µM) | 10 (≈ 20.9 µM) | > 20 | 5 (≈ 10.4 µM) | 5 (≈ 10.4 µM) | 20 (≈ 41.7 µM) |  |  |  |
| CCc1cc(Nc2cc(=O)n(CCCCO)c(=O)[nH]2)ccc1C | 2.5 (≈ 7.88 µM) | 2.5 (≈ 7.88 µM) | > 20 |  |  |  | 7.20 |  |  |
| COCCCCn1c(=O)cc(Nc2ccc(C)c(CSC#N)c2)[nH]c1=O |  | > 20 | > 20 | > 20 | > 20 |  | 7.22 | > 20 | > 20 |
| COCCCCn1c(=O)cc(Nc2ccc(C)c(Br)c2)[nH]c1=O | 2.5 (≈ 6.54 µM) | 5 (≈ 13.1 µM) | > 20 | 5 (≈ 13.1 µM) | 2.5 (≈ 6.54 µM) | 5 (≈ 13.1 µM) | 6.89 | 2.5 (≈ 6.54 µM) | 5 (≈ 13.1 µM) |
| COCCCCn1c(=O)cc(Nc2ccc(C)c(CS)c2)[nH]c1=O |  | > 20 | > 20 | > 20 | > 20 |  | 6.74 | > 20 | > 20 |
| CCc1cc(Nc2cc(=O)n(CCCCN3CCSCC3)c(=O)[nH]2)ccc1C | 5 (≈ 12.4 µM) | 5 (≈ 12.4 µM) | > 20 | 5 (≈ 12.4 µM) |  | 20 (≈ 49.7 µM) |  |  | 20 (≈ 49.7 µM) |
| C=Cc1cc(Nc2cc(=O)n(CCCCOC)c(=O)[nH]2)ccc1C | 10 (≈ 30.4 µM) | 5 (≈ 15.2 µM) | > 20 | 10 (≈ 30.4 µM) | 5 (≈ 15.2 µM) | 10 (≈ 30.4 µM) | 6.25 | < 1.25 | 5 (≈ 15.2 µM) |
| COCCCCn1c(=O)cc(Nc2ccc(C)c(CO)c2)[nH]c1=O |  | > 20 | > 20 | > 20 | > 20 |  | 4.70 | > 20 | > 20 |
| COCCCCn1c(=O)cc(Nc2ccc(C)c(C(C)=O)c2)[nH]c1=O |  | > 20 | > 20 | > 20 | > 20 |  | 5.49 | > 20 | > 20 |
| CCc1cc(Nc2cc(=O)n(CCCCN)c(=O)[nH]2)ccc1C.Cl |  |  | > 20 |  |  |  | 7.21 |  |  |
| COCCCCn1c(=O)cc(Nc2ccc(C)c(C(C)Cl)c2)[nH]c1=O (stereo not drawn) |  | > 20 | > 20 | > 20 | > 20 |  | 5.19 | > 20 | > 20 |
| CCc1cc(Nc2cc(=O)n(CCCCN3CCN(c4ccc(F)cc4)CC3)c(=O)[nH]2)ccc1C | 5 (≈ 10.4 µM) | 5 (≈ 10.4 µM) | > 20 | 10 (≈ 20.9 µM) |  | 20 (≈ 41.7 µM) |  |  | 10 (≈ 20.9 µM) |
| COCCCCn1c(=O)cc(Nc2ccc(C)c(I)c2)[nH]c1=O | 5 (≈ 11.6 µM) | 10 (≈ 23.3 µM) | > 20 | 10 (≈ 23.3 µM) | 5 (≈ 11.6 µM) | 5 (≈ 11.6 µM) | 6.51 | 5 (≈ 11.6 µM) | 10 (≈ 23.3 µM) |
| CCc1cc(Nc2cc(=O)n(CCCCN3CCNCC3)c(=O)[nH]2)ccc1C.Cl.Cl |  | > 20 | > 20 | > 20 | > 20 |  | 7.52 | 20 | > 20 |
| C=C(C)c1cc(Nc2cc(=O)n(CCCCOC)c(=O)[nH]2)ccc1C | 20 (≈ 58.2 µM) | 20 (≈ 58.2 µM) | > 20 | 20 (≈ 58.2 µM) | 10 (≈ 29.1 µM) | > 20 | 6.25 | 2.5 (≈ 7.28 µM) | 20 (≈ 58.2 µM) |
| CCOC(=O)CC1CN(CCCCn2c(=O)cc(Nc3ccc(C)c(CC)c3)[nH]c2=O)CCO1 (stereo not drawn) |  | 10 (≈ 21.2 µM) | > 20 | > 20 | 20 (≈ 42.3 µM) | 20 (≈ 42.3 µM) | 7.59 | 5 (≈ 10.6 µM) | 20 (≈ 42.3 µM) |
| CCc1cc(Nc2cc(=O)n(CCCCN3CCOCC3)c(=O)[nH]2)ccc1C |  |  | > 20 |  |  |  |  |  |  |

| SMILES | MIC (Enterococcus faecalis [1]) [µg/mL] | MIC (Enterococcus faecium) [µg/mL] | MIC (Escherichia coli) [µg/mL] | MIC (Enterococcus faecalis [2]) [µg/mL] | MIC (Staphylococcus aureus [3]) [µg/mL] | MIC (Staphylococcus aureus [4]) [µg/mL] | pKi [5] | MIC (Bacillus subtilis) [µg/mL] | MIC (Staphylococcus aureus [6]) [µg/mL] |
| --- | --- | --- | --- | --- | --- | --- | --- | --- | --- |
| CCc1cc(Nc2cc(=O)n(CCCCN3CCN(Cc4ccccc4)CC3)c(=O)[nH]2)ccc1C | 5 (≈ 10.5 µM) | 10 (≈ 21 µM) | > 20 | 10 (≈ 21 µM) | 10 (≈ 21 µM) | 10 (≈ 21 µM) | 7.66 | 20 (≈ 42 µM) | 20 (≈ 42 µM) |
| CCc1cc(Nc2cc(=O)n(CCCCN=[N+]=[N-])c(=O)[nH]2)ccc1C | 2.5 (≈ 7.3 µM) | < 1.25 | > 20 | 5 (≈ 14.6 µM) | 2.5 (≈ 7.3 µM) | > 20 | 6.92 | < 1.25 | 2.5 (≈ 7.3 µM) |
| COCCCCn1c(=O)cc(NCc2ccc(Cl)c(Cl)c2)[nH]c1=O | 5 (≈ 13.4 µM) | 5 (≈ 13.4 µM) | > 20 | 5 (≈ 13.4 µM) | 5 (≈ 13.4 µM) | 20 (≈ 53.7 µM) | 7.10 | 3.75 (≈ 10.1 µM) | 10 (≈ 26.9 µM) |
| CCc1cc(Nc2cc(=O)n(CCCCN3CCC(O)(c4ccc(Cl)cc4)CC3)c(=O)[nH]2)ccc1C | 10 (≈ 19.6 µM) | 5 (≈ 9.78 µM) | > 20 | 5 (≈ 9.78 µM) | 5 (≈ 9.78 µM) | 5 (≈ 9.78 µM) |  |  |  |
| CCc1cc(Nc2cc(=O)n(CCCCN3CCN(c4ncccn4)CC3)c(=O)[nH]2)ccc1C | 5 (≈ 10.8 µM) | 5 (≈ 10.8 µM) | > 20 | 5 (≈ 10.8 µM) | 10 (≈ 21.6 µM) | 10 (≈ 21.6 µM) |  |  |  |
| COCCCCn1c(=O)cc(Nc2ccc(C)c(Cl)c2)[nH]c1=O | 5 (≈ 14.8 µM) | 5 (≈ 14.8 µM) | > 20 | 5 (≈ 14.8 µM) | 5 (≈ 14.8 µM) | > 20 | 7.38 | < 1.25 | 10 (≈ 29.6 µM) |
| COCCCCn1c(=O)cc(Nc2ccc(C)c(CCl)c2)[nH]c1=O |  | > 20 | > 20 | > 20 | 20 (≈ 56.8 µM) | 20 (≈ 56.8 µM) | 7.40 | 5 (≈ 14.2 µM) | 20 (≈ 56.8 µM) |
| CCc1cc(Nc2cc(=O)n(CCCCOC)c(=O)[nH]2)ccc1C | 2.5 (≈ 7.54 µM) |  | > 20 |  |  |  | 7.06 |  |  |
| Cc1ccc(Nc2cc(=O)n(CCCCO)c(=O)[nH]2)cc1I | 2.5 (≈ 6.02 µM) | 5 (≈ 12 µM) | > 20 | 5 (≈ 12 µM) | 5 (≈ 12 µM) | 5 (≈ 12 µM) | 7.17 | 5 (≈ 12 µM) | 10 (≈ 24.1 µM) |
| COCCCCn1c(=O)cc(Nc2ccc(C)c(C(C)O)c2)[nH]c1=O (stereo not drawn) |  | > 20 | > 20 | > 20 | > 20 |  | 5.68 | > 20 | > 20 |
| COCCCCn1c(=O)cc(Nc2ccc(C)c(C)c2)[nH]c1=O | 10 (≈ 31.5 µM) | 20 (≈ 63 µM) | > 20 | 10 (≈ 31.5 µM) | 10 (≈ 31.5 µM) | 10 (≈ 31.5 µM) | 6.26 | 2.5 (≈ 7.88 µM) | 20 (≈ 63 µM) |
| COCCCCn1c(=O)cc(Nc2ccc(C)c(CC#N)c2)[nH]c1=O |  | 20 (≈ 58.4 µM) | > 20 | > 20 | 20 (≈ 58.4 µM) |  | 5.99 | 20 (≈ 58.4 µM) | > 20 |
| CCc1cc(Nc2cc(=O)n(CCCCN3CCC(O)(c4ccccc4)CC3)c(=O)[nH]2)ccc1C | 10 (≈ 21 µM) | 10 (≈ 21 µM) | > 20 | 20 (≈ 42 µM) | 20 (≈ 42 µM) | 20 (≈ 42 µM) | 7.17 | 20 (≈ 42 µM) | 20 (≈ 42 µM) |
| CCOC1CN(CCCCn2c(=O)cc(Nc3ccc(C)c(CC)c3)[nH]c2=O)CCO1 (stereo not drawn) | 10 (≈ 23.2 µM) | 20 (≈ 46.5 µM) | > 20 | 10 (≈ 23.2 µM) | 20 (≈ 46.5 µM) | 20 (≈ 46.5 µM) | 7.37 | 2.5 (≈ 5.81 µM) | 10 (≈ 23.2 µM) |
| CCc1cc(Nc2cc(=O)n(CCCCI)c(=O)[nH]2)ccc1C |  | > 20 | > 20 | > 20 | > 20 |  | 6.85 | > 20 | > 20 |
| CCc1cc(Nc2cc(=O)n(CCCCN3CCCCC3)c(=O)[nH]2)ccc1C | 10 (≈ 26 µM) | 20 (≈ 52 µM) | > 20 | 20 (≈ 52 µM) | 40 (≈ 104 µM) | 40 (≈ 104 µM) | 7.55 | 10 (≈ 26 µM) | 20 (≈ 52 µM) |
| O=C(O)c1cn(C2CC2)c2cc(N3CCNCC3)c(F)cc2c1=O [CIPROFLOXACIN] | 20 (≈ 60.4 µM) |  | 0.313 (≈ 0.945 µM) |  |  |  |  |  |  |
| CN[C@H](CC(C)C)C(=O)N[C@H]1C(=O)N[C@@H](CC(N)=O)C(=O)N[C@H]2C(=O)N[C@H]3C(=O)N[C@H](C(=O)N[C@H](C(=O)O)c4cc(O)cc(O)c4-c4cc3ccc4O)[C@H](O)c3ccc(c(Cl)c3)Oc3cc2cc(c3O[C@@H]2O[C@H](CO)[C@@H](O)[C@H](O)[C@H]2O[C@H]2C[C@](C)(N)[C@H](O)[C@H](C)O2)Oc2ccc(cc2Cl)[C@H]1O [VANCOMYCIN] | > 20 |  | > 20 |  |  |  |  |  |  |
